FXIa inh 1536 = human FXIa protease inhibitors, primary screen, biochemical, 1536-well | Coagulation factor XI (Homo sapiens), P03951 | purified FXIa, Boc-Glu-Ala-Arg-AMC fluorogenic substrate | inhibition, % at 5 µM | 220,000 tested, 0.14% active | AID 798, 2007;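 active = inhibition of at least 40%; inactive = inhibition below 40%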;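 also: fluorescence of freed AMC excited at 355 nm; 0% = enzyme without compound and 100% = no enzyme blank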
Target sequence (P03951 19-387 limits assumed): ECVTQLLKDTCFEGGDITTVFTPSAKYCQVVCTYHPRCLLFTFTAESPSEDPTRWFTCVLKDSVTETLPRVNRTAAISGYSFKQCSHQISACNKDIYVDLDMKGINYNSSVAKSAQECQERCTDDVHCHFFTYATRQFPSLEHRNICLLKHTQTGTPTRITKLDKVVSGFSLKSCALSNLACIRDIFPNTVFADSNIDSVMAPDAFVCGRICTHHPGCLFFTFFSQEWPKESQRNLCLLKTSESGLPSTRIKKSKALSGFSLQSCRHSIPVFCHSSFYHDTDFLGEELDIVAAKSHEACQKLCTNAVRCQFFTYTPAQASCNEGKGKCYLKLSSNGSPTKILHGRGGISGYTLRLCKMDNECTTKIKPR
Target sequence (P03951 388-625 limits assumed): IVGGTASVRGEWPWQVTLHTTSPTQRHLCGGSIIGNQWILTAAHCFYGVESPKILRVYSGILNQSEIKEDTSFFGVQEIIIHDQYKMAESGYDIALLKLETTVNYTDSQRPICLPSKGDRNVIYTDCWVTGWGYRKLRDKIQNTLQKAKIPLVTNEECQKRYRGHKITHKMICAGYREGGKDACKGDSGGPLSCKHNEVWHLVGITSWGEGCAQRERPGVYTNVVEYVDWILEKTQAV
thrombin 1536 = human alpha-thrombin inhibitors, primary screen, counter-screen for coagulation protease inhibitor project, biochemical, 1536-well, fluorogenic AMC substrate | Prothrombin (Homo sapiens), P00734 | Boc-VPR-AMC fluorogenic substrate cleavage | inhibition, % at 5 µM | 220,000 tested, 0.26% active | AID 1046, 2008;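 active = inhibition at or above 40%; inactive = inhibition below 40%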;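 also: 0% = enzyme with no compound and 100% = wells without enzyme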
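System: Human alpha-thrombin protein | Medium: pH 7.5 Tris (50 mM) with NaCl 150 mM, Tween 20 0.05% | Times: Enzyme reaction carried out at room temperature | Detection: AMC fluorescence, 355/460 nm | Evaluation: Percent inhibition scaled between no-compound controls and no-enzyme blanks | Benchmarks: Enzyme without compound as high, wells lacking enzyme as low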
m-calpain inh = inhibitors of pig calpain II, primary screen, biochemical, fluorogenic peptide substrate, 1536-well; inhibition, % at 16 µM; purified calpain II, 30 min; 220,000 tested, 0.37% active;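 active = inhibition above about 50%, limit read from the data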
FXIIa inh = human FXIIa protease inhibitors, primary screen, biochemical, 1536-well | inhibition, % at 5 µM | AID 800, 2007 | purified FXIIa, Boc-QGR-AMC fluorogenic substrate, 2 h | 220,000 tested, 0.3% active | Coagulation factor XII (Homo sapiens), P00748; in the data active = inhibition above about 40%;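 also: 0% = enzyme with no compound and 100% = blank without enzyme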
hK5 inh = human KLK5 protease inhibitors, primary screen, biochemical, 1536-well | recombinant hK5, fluorogenic AMC substrate cleavage | inhibition, % at 5 µM | 210,000 tested, 0.59% active | AID 873, 2007;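 active = inhibition of 40% or more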;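 also: 0% = enzyme controls without compound and 100% = no-enzyme blanks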
An asterisk follows results filed as active. In the library only some 1.4% were active in any assay of this set; here they are far more common.

What do the screens show for `CCOC(=O)N1CCC2(CC1)C(C#N)=C(N)Oc1n[nH]c(CSc3ccc(C)cc3)c12`?
FXIa inh 1536: 4; thrombin 1536: -2; m-calpain inh: 91*; FXIIa inh: 2; hK5 inh: -17

Results for CCN(CC)CCCN(Cc1cc2cc3c(cc2[nH]c1=O)OCO3)C(=S)Nc1ccccc1OC ?
FXIa inh 1536: 35; thrombin 1536: 45*; m-calpain inh: -80; FXIIa inh: 38; hK5 inh: 52*

How did CCOC(=O)c1sc(N)c(C#N)c1CSc1nc2ccc(C)cc2[nH]1 do in these assays?
FXIa inh 1536: 0; thrombin 1536: 5; m-calpain inh: -24; FXIIa inh: 11; hK5 inh: 40*

What do the screens show for `Cc1ccc(S(=O)(=O)Nc2c(C)n(C)n(-c3ccccc3)c2=O)cc1C(=O)OCC(=O)N1CCCC(C)C1` (stereo unspecified)?
FXIa inh 1536: -6; thrombin 1536: -1; m-calpain inh: -10; FXIIa inh: -10; hK5 inh: -23

Results for Cc1nn(CC(=O)N2CCc3ccccc3C2)c(C)c1[N+](=O)[O-] ?
FXIa inh 1536: 38; thrombin 1536: -1; m-calpain inh: 13; FXIIa inh: 85*; hK5 inh: 22

How did O=C(C1CC1)N1N=C(C2CCCCC2)CC1(O)C(F)(F)F (stereo unspecified) do in these assays?
FXIa inh 1536: -1; thrombin 1536: -4; m-calpain inh: 8; FXIIa inh: 6; hK5 inh: 12

Results for Fc1ccc(N2CCN(C(c3cccs3)c3nnnn3CCc3ccccc3)CC2)cc1 (stereo unspecified) ?
FXIa inh 1536: 1; thrombin 1536: -1; m-calpain inh: -2; FXIIa inh: 9; hK5 inh: -15

Results for Oc1ccc(Br)cc1C=Nc1ccc(Cl)cc1 ?
FXIa inh 1536: -1; thrombin 1536: -4; m-calpain inh: 94*; FXIIa inh: 7; hK5 inh: -3

What do the screens show for `COc1ccc(N2C(=O)N(Cc3cccc(F)c3)c3ccccc3S2(=O)=O)cc1`?
FXIa inh 1536: 30; thrombin 1536: 11; m-calpain inh: 63*; FXIIa inh: 31; hK5 inh: 18

What do the screens show for `CC(=O)n1nc(-c2ccc(Cl)cc2)nc1NCc1ccco1`?
FXIa inh 1536: -12; thrombin 1536: 47*; m-calpain inh: 14; FXIIa inh: 15; hK5 inh: 1

How did Nc1c(-c2ccccc2)c(CSc2nc3ccccc3[nH]2)nn1-c1cccc(Cl)c1 do in these assays?
FXIa inh 1536: 11; thrombin 1536: 21; m-calpain inh: -3; FXIIa inh: 18; hK5 inh: 24

What do the screens show for `CC(=O)c1sccc1NC(=O)c1ccccc1C(=O)O`?
FXIa inh 1536: 10; thrombin 1536: 4; m-calpain inh: 17; FXIIa inh: 13; hK5 inh: 9

What do the screens show for `O=C(CSc1nnc(-c2ccncc2)n1-c1ccc(F)cc1)NNC(=O)c1cccc(O)c1`?
FXIa inh 1536: 10; thrombin 1536: 3; m-calpain inh: -4; FXIIa inh: 15; hK5 inh: -3

How did CCC(=O)NC(Nc1c(C)n(C)n(-c2ccccc2)c1=O)C(Cl)(Cl)Cl (stereo unspecified) do in these assays?
FXIa inh 1536: 11; thrombin 1536: 3; m-calpain inh: 9; FXIIa inh: 11; hK5 inh: -5

What do the screens show for `COc1ccc(-c2c[n+]3c4n2CCCCC4=C(c2ccccc2)C3)cc1`?
FXIa inh 1536: -3; thrombin 1536: 58*; m-calpain inh: inactive; FXIIa inh: -2; hK5 inh: -143

What do the screens show for `CN(C)CCCNc1ncnc2sc(-c3ccccc3)cc12`?
FXIa inh 1536: 0; thrombin 1536: 95*; m-calpain inh: -46; FXIIa inh: 7; hK5 inh: 0

How did Cc1n[nH]c(C)c1CCC(=O)N/N=C/c1cccs1 do in these assays?
FXIa inh 1536: 30; thrombin 1536: 20; m-calpain inh: 14; FXIIa inh: 48*; hK5 inh: 69*

What do the screens show for `COCC(=O)n1nc(-c2ccccc2)nc1NCc1ccccc1`?
FXIa inh 1536: 2; thrombin 1536: 91*; m-calpain inh: 22; FXIIa inh: 5; hK5 inh: 4

Results for Cc1cc(/C(O)=C2\C(=O)C(=O)N(CCN(C)C)C2c2ccncc2)ccc1OCc1ccccc1 (stereo unspecified) ?
FXIa inh 1536: 11; thrombin 1536: 21; m-calpain inh: 15; FXIIa inh: 24; hK5 inh: 71*

Results for O=C(NCCCN=C1NS(=O)(=O)c2ccccc21)c1ccco1 ?
FXIa inh 1536: 6; thrombin 1536: -1; m-calpain inh: 11; FXIIa inh: 10; hK5 inh: -7

How did O=C(CC(Nc1ccc(F)cc1)C(=O)OCC(=O)c1cccs1)c1ccccc1 (stereo unspecified) do in these assays?
FXIa inh 1536: -6; thrombin 1536: 50*; m-calpain inh: 6; FXIIa inh: 6; hK5 inh: -2

What do the screens show for `Cc1[nH]c2ccc(F)cc2c1CCN(Cc1cccnc1)C(=S)Nc1cccc(F)c1`?
FXIa inh 1536: 9; m-calpain inh: 28; FXIIa inh: 9; hK5 inh: 12

What do the screens show for `Cc1cc(C(=O)CCl)c(C)n1CCc1ccc(Cl)cc1`?
FXIa inh 1536: 2; thrombin 1536: -1; m-calpain inh: -15; FXIIa inh: 7

Results for O=C(O)c1cccc(N2CCCC2)c1 ?
FXIa inh 1536: -8; thrombin 1536: -1; m-calpain inh: -252; FXIIa inh: -9; hK5 inh: 128*

What do the screens show for `O=C1OC(c2cccc([N+](=O)[O-])c2)C2(CCCC2)C(=O)C12CCCCC2` (stereo unspecified)?
FXIa inh 1536: 19; thrombin 1536: 28; m-calpain inh: 53*; FXIIa inh: 20; hK5 inh: 16

How did CC(=O)Nc1nnc(SCc2cccc(F)c2)s1 do in these assays?
FXIa inh 1536: 2; thrombin 1536: -1; m-calpain inh: 14; FXIIa inh: 4; hK5 inh: 1

What do the screens show for `O=C(CCCN1C(=O)CCC1=O)Nc1ccc(Br)cc1F`?
FXIa inh 1536: -1; thrombin 1536: 10; m-calpain inh: 6; FXIIa inh: 16; hK5 inh: 61*

What do the screens show for `CCCOP(=O)(c1ccc(N(C)C)cc1)C(O)c1ccncc1` (stereo unspecified)?
FXIa inh 1536: 11; thrombin 1536: 66*; m-calpain inh: 4; FXIIa inh: 15; hK5 inh: 15

Results for O=C(Nc1ccccc1-c1nnn(CC(=O)N2CCc3ccccc3C2)n1)C1CCC1 ?
FXIa inh 1536: -2; thrombin 1536: 3; m-calpain inh: 26; FXIIa inh: 12; hK5 inh: 56*

Results for COc1cccc(CN2CCNC(=O)C2CC(=O)N(C)Cc2cnccn2)c1OC (stereo unspecified) ?
FXIa inh 1536: 0; thrombin 1536: -8; m-calpain inh: -5; FXIIa inh: 4; hK5 inh: -5
